LGR2 antag – Drosophila LGR2 receptor signaling inhibition; inhibition, % at 9.99 µM; AID 720647; hit rate 0.35% among 380,000; HEK293 LGR2, CRE-luciferase, bursicon-stimulated, 4 h;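 active = drop in luminescence signal, shown as inhibition above about 50% in the replicate tests, limit read from the data, passing the limit was not always enough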;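 note: agonist challenge used bursicon conditioned medium at about half maximal strength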
TROY signal inh – inhibitors of TROY-dependent NF-kB signaling. Q293 LMP1-TROYcd NF-kB luciferase reporter, 4 h. inhibition, % at 10 µM. hit rate 0.98% among 360,000. AID 1347056;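 active = compounds whose plate-normalised and pattern-corrected inhibition of the luciferase reporter signal at the single screening dose is 50% or more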
CaV13 ICDI inh – Primary screen for inhibitors of IQ motif and Ca2+-dependent inactivation inhibitor domain binding in CACNA1D, Förster resonance energy transfer in living cells, …; inhibition, % at 12.3 µM; hit rate 0.098% among 340,000; HEK cells, CFP/YFP FRET ICDI-IQ, plate reader, 10 min; percent FRET-ratio fall versus neutral wells;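 active = mean replicate inhibition of at least 30% and at least 1% of replicates passing that level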;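 note: 0% = median of the neutral control wells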
Xi reactivation – activators of X-chromosome reactivation in mouse fibroblasts; activation, % at 7.58 µM; XiGFP mouse fibroblasts, % GFP-positive cells imaging, 3 d; cells co-treated with 5-aza-dC sensitizer; scaled so ellipticine positive control = 100%; AID 743238; hit rate 0.055% among 360,000;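 active = mean normalized replicate activation at least 10% and every replicate at or above 10%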;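 note: 0% = median of on-plate neutral control wells and 100% = ellipticine 6 µM median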
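assay system = SV40-immortalized XiGFP fibroblast cells, line 68-5-11 | buffer or medium = DMEM plus 5-aza-dC sensitizer | doses = single-point pinned compound dosing | times = 3-day compound exposure, then 15 min fixation at room temperature | benchmarks = positive control ellipticine, 6 µM final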
TWEAK Fn14 block – inhibitors of TWEAK-Fn14 interaction signaling | TWEAK-stimulated Fn14 reporter cells, luciferase luminescence, 8 h | inhibition, % at 10 µM | hit rate 2% among 360,000; in the data active = inhibition above about 50%
Starred values were filed as active, the others as inactive; · = not tested or not shown. Sampled rows, rich in hits. Any-hit rate of the full collection: about 2%.

SMILES	LGR2 antag	TROY signal inh	CaV13 ICDI inh	Xi reactivation	TWEAK Fn14 block
O=C(Nc1nnc(Cc2c[nH]c3ccccc23)s1)c1ccc(Cl)cc1Cl	·	-4	-16	0	65*
Cc1ccc2[nH]c3c(N4CCN(Cc5ccccc5)CC4)ncnc3c2c1	·	55*	-8	·	103*
CSc1ccc(/C=N/NC(=O)c2sccc2C)cc1	·	-41	-3	0	55*
C[C@H]1CN([C@@H](C)CO)C(=O)c2cc(Br)cnc2O[C@@H]1CN(C)C(=O)C1CCCCC1	8	·	·	0	·
CCC(Sc1nc(C)cc(C)n1)C(=O)Nc1ccc(Cl)cn1 (configuration not stated)	·	·	·	·	59*
O=c1c2ccccc2cnn1-c1ccc2ccccc2c1	36	15	-3	·	55*
C[C@@H]1CN([C@@H](C)CO)C(=O)Cc2cc(NS(C)(=O)=O)ccc2O[C@@H]1CN(C)Cc1ccncc1	8	·	·	0	·
O=C(Cc1ccncc1)NCC[C@@H]1CC[C@@H](NC(=O)Nc2ccc(F)cc2)[C@@H](CO)O1	-4	·	·	0	·
COCC(=O)N(C)C[C@@H]1Oc2ncc(-c3cccc(OC)c3)cc2C(=O)N([C@H](C)CO)C[C@H]1C	-5	·	·	0	·
CC(C)(C)c1ccc(-n2nc(C(N)=O)c(O)cc2=O)cc1	-10	10	-5	0	6
COc1ccc(-c2csc(N3CCN(c4cc(C)nc5ccccc45)CC3)n2)cc1OC	·	42	-4	0	52*
CC(=O)Nc1nc2cc3c(cc2s1)OCO3	-21	-65	-5	0	-10
CCCC#Cc1ccc2c(c1)O[C@H](CN(C)C(=O)COC)[C@@H](C)CN([C@H](C)CO)S2(=O)=O	6	·	·	-1	·
O=c1nc2s/c(=C\c3ccc(-c4ccccc4[N+](=O)[O-])o3)c(=O)n2nc1-c1ccccc1	15	42	-2	0	57*
CN(C)c1ccc(CNn2cnnc2SCc2ccc(F)cc2)cc1	·	-20	-9	·	-18
C[C@H]1CN([C@@H](C)CO)S(=O)(=O)c2ccc(C#CC(C)(C)O)cc2O[C@@H]1CN(C)Cc1ccc(-c2ccccc2)cc1	54*	·	·	0	·
COC(=O)c1[nH]c2ccccc2c1NC(=O)CN1CCN(c2cccc(Cl)c2)CC1	9	31	-2	·	59*
COc1ccc2[nH]c3c(NCCCOC(C)C)ncnc3c2c1	-9	-9	-10	0	3
COC(=O)CSc1ncccc1-c1nc2ccccc2[nH]1	·	-25	-9	·	-11
CN(C)c1ccc(/C=C/c2nc3ccccc3c(=O)[nH]2)cc1	91*	70*	-17	0	88*
N/C(=N\OC(=O)c1ccc(Cl)cc1Cl)c1cccnc1	-24	-39	-6	0	22
C[C@H](CO)N1C[C@H](C)[C@@H](CN(C)CC2CCOCC2)Oc2ncc(C#Cc3ccccc3)cc2C1=O	-3	·	·	0	·
COCCn1c(Cc2ccccc2)nnc1SCC(=O)Nc1oc(C)c2c(C)n[nH]c(=O)c12	1	57*	-11	0	6
O=C(O)c1cc(NC(=O)c2ccc([N+](=O)[O-])cc2)cc(NC(=O)c2ccc([N+](=O)[O-])cc2)c1	19	2	-18	0	30
Cc1cc(Cl)ccc1OCC(=O)NNC(=O)C1CCN(c2ncnc3sc(C)c(C)c23)CC1	-5	72*	-2	0	82*
CC1(C)c2ccccc2N2CC(=O)N[C@@]21/C=C/C=C/c1ccccc1	4	9	-4	0	20
COc1ccc(NC(=O)c2nc(S(=O)(=O)Cc3cccc(C)c3)ncc2Cl)c(OC)c1	-23	54*	-3	0	44
COc1ccc(C2c3sc(=O)[nH]c3SC3C4CCC(C4)C23)cc1 (configuration not stated)	·	·	·	·	64*
C[C@]12CC[C@@H]3c4cc(O)c(O)cc4CC[C@H]3[C@@H]1CC[C@@H]2O	5	-13	-5	0	49
Cc1cc(N2CCN(S(=O)(=O)c3ccc(Cl)cc3)CC2)c2ccccc2n1	·	53*	·	·	31
